From ChEMBL document CHEMBL1153931
≈ marks a conversion by molar mass, not a printed value.

Columns and labels:
[1] = system: Bacillus anthracis; test: Antibacterial activity against Bacillus anthracis Sterne; assay type: functional
[2] = target: T1, NH(3)-dependent NAD(+) synthetase (Bacillus anthracis, UniProt Q81RP3); test: Inhibition of Bacillus anthracis NAD synthetase
T1 sequence (Q81RP3 whole entry): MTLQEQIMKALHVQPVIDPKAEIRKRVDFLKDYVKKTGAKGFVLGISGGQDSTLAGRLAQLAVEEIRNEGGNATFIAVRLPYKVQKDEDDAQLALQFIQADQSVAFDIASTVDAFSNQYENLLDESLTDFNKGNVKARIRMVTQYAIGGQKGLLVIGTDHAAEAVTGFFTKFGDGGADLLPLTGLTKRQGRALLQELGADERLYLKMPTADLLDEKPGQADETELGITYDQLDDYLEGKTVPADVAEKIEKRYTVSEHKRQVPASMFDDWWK
How it was run: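 Purified B. anthracis NADs (6 μg/ml) in 60 mM HEPPS pH 8.5 with 0.5 mM NH4Cl, 20 mM KCl, 10 mM MgCl2, 0.1 mM NaAD, 2.5% DMSO and 0.3% BOG. Started with 0.2 mM ATP, quenched with guanidine-HCl after 10 min. Compounds tested 600 to 0.6 μM in doubling dilutions. NAD measured by reverse-phase HPLC peak height. IC50 is the average of duplicate runs.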

SMILES	MIC [1] [µM]	IC50 [2] [µM]
COc1ccc(Oc2ccc([N+](=O)[O-])cc2C(=O)Nc2ccc(S(N)(=O)=O)cc2)cc1	> 240	–
O=C(CCC(=O)Nc1ccc(Nc2ccccc2)cc1)Nc1ccc(Nc2ccccc2)cc1	> 222	–
Cc1cc(C)c2oc(-c3cccc(NC(=O)/C=C/c4cccc([N+](=O)[O-])c4)c3)nc2c1	> 240	–
O=C(Nc1cccc(/N=C/c2cc([N+](=O)[O-])ccc2O)c1)c1cccc(Br)c1	> 227	–
O=C(Nc1cccc(/N=C/c2cc([N+](=O)[O-])ccc2O)c1)c1ccc(Cl)cc1Cl	> 232	–
COc1cccc(NC(=O)Nc2nnc(COc3ccc([N+](=O)[O-])cc3)s2)c1	> 240	–
NC(=O)c1c(NC(=S)NC(=O)c2cccc([N+](=O)[O-])c2)sc2c1CCCC2	> 240	186
NC(=O)c1ccc(NC(=O)c2ccc(Oc3ccc([N+](=O)[O-])cc3Cl)cc2)cc1	> 240	–
N/C(=N\OC(=O)c1ccc(Cl)c(Cl)c1)c1cccc(CSc2ccccn2)c1	> 240	–
O=C(Cn1nnc(N2CCOCC2)n1)N/N=C/c1ccc(-c2cccc([N+](=O)[O-])c2)o1	> 240	109
COc1ccc(NC(=O)Nc2cccc(NC(=O)Nc3ccc(OC)cc3)c2F)cc1	> 240	–
COc1ccc(NC(=O)Nc2ccc(Oc3ncnc4cc(Cl)ccc34)nc2)cc1OC1CCCC1	> 240	–
O=C(Nc1cccc(Oc2ccc3c(c2)C(=O)N(c2ccccc2)C3=O)c1)c1cccc([N+](=O)[O-])c1	> 240	–
O=C(Nc1cccc(C(=O)Nc2cccc3ccccc23)c1)c1cccc([N+](=O)[O-])c1	> 240	–
COc1ccccc1NC(=O)NC(=O)c1ccc(-c2csnn2)cc1	> 240	–
COc1ccc(Br)c(-c2nnc(-c3ccccc3NC(=O)NC(=O)c3ccccc3Cl)o2)c1	> 240	220
Cc1cc(-c2nnc(CSc3nnc(NC(=O)c4ccc(F)c(Cl)c4)s3)o2)ccc1[N+](=O)[O-]	> 240	–
COc1ccccc1NC(=O)COc1ccc(/C=C(/C#N)c2nc3ccccc3[nH]2)cc1	> 240	–
Cc1c(NC(=O)c2ccc(N3CCCC3)c([N+](=O)[O-])c2)cccc1-c1nc2ccccc2[nH]1	> 240	–
COc1ccc(CCNC(=O)NCc2cccc(CNC(=O)NCCc3ccc(OC)cc3)c2)cc1	> 204	–
O=C(Nc1ccc([N+](=O)[O-])cc1)Nc1ccc(S(=O)(=O)Nc2ccc(Cl)c(Cl)c2)cc1	1.9 (≈ 0.915 µg/mL)	–
CCc1ccc(S(=O)(=O)Nc2c([N+](=O)[O-])ccc3ccccc23)cc1	3.8 (≈ 1.35 µg/mL)	–

SMILES	MIC [1] [µM]	IC50 [2] [µM]
O=C1C=C(Nc2ccccc2C(=O)O)C(=O)C=C1Nc1ccccc1C(=O)O	> 264	–
O=C(Cn1cc(/C=C/c2[nH]c(=O)[nH]c(=O)c2[N+](=O)[O-])c2ccccc21)Nc1ccc(F)cc1	> 223	–
O=C(Nc1ccc([N+](=O)[O-])cc1)c1ccc(-c2nnc(-c3ccccc3)o2)cc1	> 259	–
O=C(Nc1ccc(S(=O)(=O)Nc2ncccn2)cc1)Nc1ccc(Cl)c(Cl)c1	15 (≈ 6.57 µg/mL)	–
O=[N+]([O-])c1ccc(O)c(/C=N/c2cccc(O)c2)c1	> 387	–
N#C/C(=C\c1ccccc1[N+](=O)[O-])C(=O)c1ccccc1	120 (≈ 33.4 µg/mL)	51
O=C(COC(=O)c1ccc(NC(=O)c2ccc([N+](=O)[O-])cc2)cc1)c1ccc(F)cc1	> 237	–
O=C(Nc1ccc2oc(-c3cc(Br)ccc3Cl)nc2c1)c1cccc([N+](=O)[O-])c1	> 240	–
O=C(Nc1ccc(Cc2ccc(NC(=O)c3ccc4c(c3)OCO4)cc2)cc1)c1ccc2c(c1)OCO2	> 240	–
O=[N+]([O-])c1ccc(-c2cnc(N/N=C/c3cccc([N+](=O)[O-])c3)nc2)cc1	> 274	–
CCOC(=O)C1=C(Nc2cccc3ccccc23)S/C(=C\c2ccc([N+](=O)[O-])cc2)C1=O	> 224	–
Nc1ncnc(Nc2ccc(Cl)cc2C(=O)c2ccccc2Cl)c1[N+](=O)[O-]	> 247	–
O=C(Nc1ccccc1)Nc1ccc(NC(=O)c2ccc(NC(=O)Nc3ccccc3)cc2)cc1	> 240	–
Cc1onc(-c2ccccc2)c1NC(=O)Nc1ccc(Oc2ncnc3cc(Cl)ccc23)nc1	> 240	–
O=C(NC(=S)Nc1cc(-c2nc3ccccc3[nH]2)ccc1Cl)c1ccccc1[N+](=O)[O-]	> 240	–
Cc1ccc(C(=O)Nc2cccc(-c3nc4ccccc4[nH]3)c2)cc1	> 240	–
Nc1c(C(=O)c2ccc([N+](=O)[O-])cc2)sc(Nc2ccccc2)c1-c1nc2ccccc2[nH]1	> 240	–
O=C(Nc1ccc(/N=N/c2ccccc2)cc1)c1ccc([N+](=O)[O-])cc1	> 240	–
Cc1ccc(-c2nc3cc(Cl)ccc3o2)cc1CC(=O)c1cc([N+](=O)[O-])c(C)c([N+](=O)[O-])c1	> 240	–
O=C(CSc1nc(Nc2ccccc2)nc(N2CCOCC2)n1)Nc1ccc([N+](=O)[O-])cc1O	15 (≈ 7.25 µg/mL)	–
NC(=O)c1ccc(/N=C/c2cc([N+](=O)[O-])ccc2Cl)cc1	> 329	–
